These results are taken from PubChem BioAssay AID2373 (NMMLSC, 2010).

This assay addresses Cell division control protein 42 homolog (Homo sapiens) (UniProt P60953). The assay can be described thus: Cdc42 GTP Bmax and Kd shifts – biochemical, Mg buffer, varying GTP, mechanism study for Ras-family GTPase inhibitor project, late-stage follow-up (AID 2373). As to conditions: GST-Cdc42 beads, BODIPY-GTP binding, flow cytometry. In short, it runs like this: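 system = GST-Cdc42 on glutathione beads | medium = 1 mM MgCl2 (magnesium condition) | timing = beads loaded overnight at 4 °C, compound preincubation 2 min | signal = flow cytometry, median bead fluorescence at 530 nm | read-out = fitted GTP Bmax and Kd | benchmarks = DMSO vehicle in place of compound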

Sequence of Cell division control protein 42 homolog (Homo sapiens) (P60953 whole entry, looked up): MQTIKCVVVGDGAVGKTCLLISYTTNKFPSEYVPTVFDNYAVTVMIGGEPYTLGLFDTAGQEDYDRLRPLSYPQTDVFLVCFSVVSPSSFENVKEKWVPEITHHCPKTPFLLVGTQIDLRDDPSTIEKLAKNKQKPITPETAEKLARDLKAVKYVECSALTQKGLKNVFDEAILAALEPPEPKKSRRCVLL

As to `COc1ccc(C2CC(c3ccccc3)=NN2c2ccc(S(N)(=O)=O)cc2)cc1` (configuration not stated), the GTP Bmax with compound (at 10 µM, stronger effect = lower value) is 2320. Moreover, where the note is “measured here: GTP affinity with compound”, the dissociation constant Kd turned out to be 16.7 nM.
